# Screening results: PubChem, The Scripps Research Institute Molecular Screening Center
# A selection: hits, their analogues and other compounds. The true share with any hit is near 2.7%.
# PAFAH1B3 inh – inhibitors of human PAFAH1B3; recombinant PAFAH1B3, FP-rhodamine probe, fluorescence polarization; actives 0.28% (n = 340,000); Q15102; inhibition, % at 3.39 µM;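 active = inhibition above the screen-wide average of all tested compounds plus 3 SD, cut at about 25% in these data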;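 note: 0% = enzyme with DMSO only and 100% = wells lacking PAFAH1B3 protein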
# PAFAH2 FP inh – inhibitors of human PAFAH2; recombinant PAFAH2, FP-rhodamine activity probe, fluorescence polarization; inhibition, % at 3.39 µM; actives 0.99% (n = 340,000); AID 492956;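 active = inhibition above the mean over all tested compounds plus 3 SD, cut at about 30% in these data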;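 note: inhibitors block probe labeling of enzyme so polarization drops; 0% = enzyme with DMSO and 100% = wells lacking PAFAH2 protein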
# ASAP1 GAP inh – inhibitors of human ASAP1 ArfGAP activity | actives 0.19% (n = 360,000) | inhibition, % at 16.5 µM | ASAP1-stimulated ARF1 GTP hydrolysis, GDP FP detection; in the data active = inhibition above about 25%;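 note: 0% = vehicle with enzyme and substrate and 100% = no enzyme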
# Target sequence (Q9ULH1 325-724 limits assumed): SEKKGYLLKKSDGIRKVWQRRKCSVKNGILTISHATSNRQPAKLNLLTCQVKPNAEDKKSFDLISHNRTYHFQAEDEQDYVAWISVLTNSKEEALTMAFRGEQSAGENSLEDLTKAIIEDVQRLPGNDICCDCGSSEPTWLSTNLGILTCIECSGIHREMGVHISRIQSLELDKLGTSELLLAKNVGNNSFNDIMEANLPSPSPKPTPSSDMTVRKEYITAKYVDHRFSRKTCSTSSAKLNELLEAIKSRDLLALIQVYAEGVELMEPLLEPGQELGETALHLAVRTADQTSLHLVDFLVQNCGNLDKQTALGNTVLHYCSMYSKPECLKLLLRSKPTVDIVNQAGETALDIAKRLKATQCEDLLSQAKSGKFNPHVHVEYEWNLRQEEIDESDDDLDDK
# PAFAH1B2 inh – blocks human PAF acetylhydrolase 1b catalytic subunit 2; P68402; recombinant PAFAH1B2, FP-rhodamine activity probe, fluorescence polarization; inhibition, % at 3.39 µM; actives 1.2% (n = 340,000);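 active = inhibition above the mean of all tested compounds plus 3 SD, cut at about 24% in these data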;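 note: 0% = enzyme with DMSO and 100% = wells lacking PAFAH1B2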
# ARFGAP1 inh – inhibitors of rat ARFGAP1. Arfgap1-stimulated ARF1 GTP hydrolysis, GDP FP detection. Q62848. actives 0.26% (n = 360,000). inhibition, % at 16.5 µM. AID 651572;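 active = inhibition above a per-plate limit, mean inhibition of low control wells plus 3 SD, cut at about 25% in these data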;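 note: 0% = DMSO wells with enzyme and 100% = wells lacking Arfgap1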
#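 Repeats: one replicate per compound; assay system: rat Arfgap1 catalytic domain, aa 1-136; times: enzyme reaction 120 min at 25 °C after 20 min preincubation; detection: FP of antibody-bound GDP Alexa 633 tracer, ex 620/em 688 nm; benchmarks: high control wells lacking Arfgap1, low control full reaction with DMSO; reagent: human ARF1(Δ1-17)-GTP substrate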
# pPAFAH FP inh – inhibitors of human plasma PAF acetylhydrolase (pPAFAH) | Q13093 | recombinant pPAFAH, FP-rhodamine probe fluorescence polarization | inhibition, % at 3.39 µM | actives 1.5% (n = 330,000) | AID 463082;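 active = inhibition above the mean inhibition across the screen plus 3 SD, cut at about 25% in these data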;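 note: inhibitors block binding of the rhodamine activity-based probe so polarization drops; 0% = enzyme with DMSO and 100% = wells lacking pPAFAH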
# Active calls of the source: *; nt = no result given.
SMILES,PAFAH1B3 inh,PAFAH2 FP inh,ASAP1 GAP inh,PAFAH1B2 inh,ARFGAP1 inh,pPAFAH FP inh
COC(=O)[C@]12C[C@H](CC(=O)N3CCOCC3)C(=O)N(Cc3ccccc3)C1=C[C@H](C(C)(C)C)O[C@@H]2C,nt,nt,5,nt,1,nt
COc1ccc(-c2cc(C(F)F)n3ncc(C(=O)n4ccnc4C)c3n2)cc1,5,30*,-1,-1,11,2
CC(=O)Nc1ccc(/C(N=Nc2ccccc2)=N/N=C(N)N)cc1,14,-2,7,8,-4,nt
Cc1cc(Cl)ccc1C(=O)C1CCCN(C(=O)c2ccc3ncccc3c2)C1 (stereo not given),12,-4,-8,-1,-11,25*
O=c1[nH][nH]c(-c2ccccc2)c1-c1ccccc1,12,3,7,25*,2,nt
COc1cc(C2Nc3c(F)cccc3C3C=CCC32)cc(Br)c1OC (stereo not given),1,3,15,8,0,2
O=C(Oc1c(-c2ccccc2)c(=O)n2c3c(cccc13)CC2)c1ccccc1,nt,nt,-2,nt,-11,26*
CC(=O)N/C(=N\c1nc(C)cc(C)n1)Nc1ccc2ccccc2c1,5,3,-5,-3,-6,-4
C#CCN1CC(COc2ccccc2)OCCS1(=O)=O (stereo not given),nt,nt,3,nt,-4,nt
S=C1NCCOc2ccccc21,nt,nt,-6,nt,5,nt
Cc1ccc(SCC(=O)OCC(=O)NCCc2ccccc2)cc1C,12,0,1,12,-2,30*
CN(Cc1ccccc1)C(=O)COC(=O)c1ccc2ccccc2n1,5,5,1,5,-2,25*
COc1cc2[nH]c(Cl)c([N+](=O)[O-])c2cc1OC,-1,4,1,6,-12,1
COC(=O)C1=C(C)N(C)C(=NCc2ccc(OC)cc2)NC1c1cccc(F)c1 (stereo not given),nt,nt,-3,nt,3,nt
COc1cccc2sc(Nc3nc(-c4cc5ccccc5oc4=O)cs3)nc12,10,2,23,8,30*,5
NC(Cc1ccc(C(F)(F)F)cc1)c1csc(Nc2ccc(C(=O)NCCCO)cn2)n1 (stereo not given),nt,nt,-13,nt,10,nt
CCOC(=O)C1CCN(C(=O)COC(=O)CSc2ccc([N+](=O)[O-])cc2)CC1,5,0,-3,9,3,31*
O=C(NN=Cc1cc([N+](=O)[O-])ccc1O)c1cccc2ccccc12,11,25,2,6,-3,nt
CCOC(=O)C1=CCN(S(=O)(=O)c2ccc(Br)cc2)C1c1cccc(Cl)c1 (stereo not given),nt,nt,-6,nt,4,nt
O=C1NC(c2ccc(Cl)c([N+](=O)[O-])c2)Nc2ccccc21 (stereo not given),14,11,-13,3,-4,-4
COc1ccccc1N1CCN(C(=O)c2ccc3c(c2)NC(=O)C(CSCc2ccccc2C)N3)CC1 (stereo not given),nt,nt,nt,nt,nt,25*
Clc1ccc(/C=N/N2CCN(Cc3ccccc3)CC2)cc1,2,0,-5,4,6,0
CC(C)(C)c1ccc(C(=O)NCC(=O)OCC(=O)N2CCCC2)cc1,6,-7,-8,-3,-13,4
CC(=O)NC12CC3CC(C1)CC(C(=O)OCC(=O)Nc1c(F)cccc1F)(C3)C2,2,0,2,3,-1,0
CCCCC(=O)OCc1c(-c2cccc(OC)c2)ncc2ccccc12,-3,9,-15,-1,-10,14
NS(=O)(=O)c1ccc(NC(=O)COC(=O)CNC(=O)C23CC4CC(CC(C4)C2)C3)cc1,-2,-2,2,5,9,0
COc1ccc(Cn2c(O)c(C=Nc3ccccc3C(=O)O)c3ccccc3c2=O)cc1,10,37*,-8,4,-3,27*
CC(C)[C@@H](C)/C=C/[C@@H](C)[C@H]1CC[C@@H]2[C@]1(C)CCC1[C@]23C=C[C@]2(C[C@@H](O)CC[C@]12C)N(c1cnccn1)O3 (stereo not given in full),nt,nt,1,nt,20,nt
COc1ccc2c(c1)[nH]c1c(N3CCN(Cc4ccc5c(c4)OCO5)CC3)ncnc12,1,-2,7,7,9,31*
